Screening data: PubChem, several laboratories
Sampled rows, rich in hits. Any-hit rate of the full collection: about 12%.
WT yeast gro inh: growth inhibition of WT yeast, mitochondrial fusion screen; 2.1% of 190,000 active; mitochondrial fusion phenotypic screen, WT strain; inhibition, % at 10 µM; AID 1362; in the data active means inhibition above about 58%; tested in S. cerevisiae
ABCG2 block: human ABCG2 inhibition, ABCB1 as counter-screen; Q9UNQ0; IgMXP3 cells, JC-1 efflux, flow cytometry; inhibition, % at 6.6 µM; 0.1% of 190,000 active; AID 1325;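 active means inhibition above 80%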;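 further: 0% = DMSO and 100% = nicardipine control wells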
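Test system: IgMXP3 (ABCG2) plus far-red-tagged CCRF-Adr (ABCB1) cells / Amount: 3 million cells/mL in well / Reagent: JC-1 transporter substrate / Timing: 10 min compound exposure, 25 °C / Signal: flow cytometry, 530 nm JC-1 signal / Read-out: percent efflux inhibition, scaled nicardipine 100% to DMSO 0% / Benchmarks: nicardipine as high control, DMSO as low control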
ABCB1 block: inhibitors of human ABCB1 transporter, ABCG2 counter-screen. CCRF-Adr cells, JC-1 efflux, flow cytometry. 0.067% of 190,000 active. inhibition, % at 6.6 µM. AID 1326; in the data active means inhibition above about 40%;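 further: 0% = vehicle and 100% = reference inhibitor; higher value means more JC-1 retained so stronger ABCB1 efflux block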
RAM inhibit: inhibitors of the yeast RAM network; S. cerevisiae dse1pr::URA3 reporter, 5-FOA growth OD615, 2 d; analog-sensitive cbk1-as2 kinase mutant strain; inhibition, % at 50 µM; 1.8% of 190,000 active; AID 868;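 active means inhibition above a set limit, 3 SD over mean compound inhibition, cut at about 8.4% in these data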;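 further: 0% = DMSO-only wells with no growth and 100% = 10 µM 1-NA-PP1 full growth; inhibition rescues growth on 5-FOA so higher OD means more RAM inhibition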
L major viab: inhibitors of Leishmania major promastigote growth; Leishmania major promastigotes, resazurin fluorescence viability; inhibition, % at 10 µM; 9% of 200,000 active; in the data active means inhibition above about 50%;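 further: promastigotes grown with compound for 44 hours at 28 °C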
* marks the source's active call; other numbers are inactive results; x = no result given.

SMILES | WT yeast gro inh | ABCG2 block | ABCB1 block | RAM inhibit | L major viab
Cc1cccc(C2c3[nH]c4ccccc4c3CCN2Cc2cccn2-c2ncccn2)c1 (stereo not drawn) | 8 | 0 | 0 | 0 | 59*
CCN1CCN(C(=O)C2CCN(Cc3nc(-c4ccc(Cl)cc4)oc3C)CC2)CC1 | 18 | x | x | x | x
COc1ccc(Cc2c(N)nc(C)nc2N)cc1 | -4 | 2 | 0 | 1 | 10
Cc1c(CCCN)c2ccccc2n1Cc1ccccc1 | 10 | 3 | 1 | 0 | 92*
CCN1C(=O)c2cccc3c(S(=O)(=O)NCCc4c[nH]c5ccccc45)ccc1c23 | 4 | 0 | 0 | 1 | 99*
COc1ccc(-c2nc(C#N)c(NCc3ccc(F)cc3)o2)cc1OC | -4 | 1 | 0 | 8.9* | 11
CS(=O)(=O)N1CCN(c2ccccc2NC(=O)c2ccc([N+](=O)[O-])o2)CC1 | 1 | 13 | 2 | 4 | 100*
COc1cc(CC(=O)OCC(=O)Nc2cccc([N+](=O)[O-])c2)cc(OC)c1OC | 2 | 72 | 2 | 1 | -3
c1ccc(Nc2nc(N3CCCC3)nc(N3CCCC3)n2)cc1 | 35 | 8 | -1 | 0 | 38
Cc1ccc(NCc2nnc(SCC(=O)N3c4ccccc4Sc4ccccc43)o2)c(C)c1 | 17 | 7 | 2 | 6 | 19
CC(O)C(NC=C1C(=O)OC(C)(C)OC1=O)C(=O)O (stereo not drawn) | 1 | 0 | 1 | 0 | 0
O=C(NN1CCN(Cc2ccccc2)CC1)c1ccc(Cl)cc1 | 3 | 0 | 0 | 2 | -4
COc1ccc(CCNS(=O)(=O)c2ccc3c(c2)CCN3C(=O)C2CC2)cc1OC | 9 | 15 | 2 | 1 | 6
O=C(CSc1nnc(-c2ccc(S(=O)(=O)N3CCCC3)cc2)o1)NCc1ccco1 | 0 | 2 | 0 | 3 | 88*
CCOC(=O)Cc1csc(NC(=O)c2cc3c(s2)CCCC3)n1 | 22 | 0 | 0 | 1 | 91*
O=C(NCc1cccnc1)c1c(O)c2cccc3c2n(c1=O)CCC3 | 14 | 2 | 1 | -1 | -4
CCOC(=O)c1ccc(S(=O)(=O)n2c(CN3CCCCC3)nc3ccccc32)cc1 | 18 | 0 | 2 | 0 | 52*
CCc1ccc(NC(=O)CSc2nnc(-c3cccs3)n2CC)cc1 | 5 | 3 | 1 | 0 | 1
CC1(C)CN(c2ccccc2)N(C(=O)c2ccc(F)cc2)C1=O | 3 | 3 | 1 | 0 | 37
COc1ccc(Oc2ccc(/C=C/C(=O)c3ccc(O)cc3)cc2[N+](=O)[O-])cc1 | 28 | 4 | 0 | 11* | 100*
CCCCn1nnc(NC(=O)c2ccc(-c3ccccc3[N+](=O)[O-])o2)n1 | 2 | -1 | 0 | 2 | 17
COCCCNCCCCOc1cccc(Br)c1 | 15 | 0 | 1 | 1 | 99*
Cc1cc(C)c(C)c(OCCOCCN2CCN(C)CC2)c1 | 1 | 1 | 0 | 2 | -2
COc1ccccc1CCN1C(=S)NC(C)(C)CC1(C)O (stereo not drawn) | 70* | 2 | 0 | 1 | 9
O=C(CCS(=O)(=O)c1ccccc1)Nc1ccccc1F | 0 | 4 | 2 | 0 | 5
SMILES | WT yeast gro inh | ABCG2 block | ABCB1 block | RAM inhibit | L major viab
CCN1C(=O)C(NC(C)=O)c2cc(OC)ccc21 (stereo not drawn) | -2 | 1 | 1 | 1 | -9
O=C(NCc1ccc(F)cc1)c1ccc(N2CCc3ccccc32)c([N+](=O)[O-])c1 | 23 | 13 | x | 6 | 92*
CC(C)(C)n1nnnc1C(c1cccs1)N1CCN(c2ccccc2)CC1 (stereo not drawn) | 27 | 1 | 0 | 0 | 6
OC(CNC1CCCC1)COc1c(F)cc(Br)cc1F (stereo not drawn) | -4 | 0 | 0 | 0 | 93*
CCN(CC)CC#CCOC(c1ccccc1)c1ccccc1 | 10 | 12 | 1 | 2 | 98*
C/C(C/C(C)=C1/SC(=S)NC1=O)=C1\SC(=S)NC1=O | -6 | -2 | -1 | 4 | -11
Nc1nc(-c2ccc(Cl)cc2)c(N=Nc2ccc(S(=O)(=O)N3CCOCC3)cc2)s1 | 49 | -27 | -3 | 9.3* | 74*
